Shown are actives, neighbours in structure and some others; about 3.5% of the full set was active somewhere.
RGS4 act: potentiators or activators of RGS4. hit rate 0.92% among 310,000. HEK293 M3R/inducible RGS4, carbachol calcium flux Fluo4; stronger effect = lower value. B-score at 10 µM;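 active = B-score of the integrated calcium signal more than 4 SD below the library mean, with starting fluorescence not abnormally high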;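 note: negative B-score means reduced calcium response which marks RGS4 activation or potentiation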
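Assay system: HEK293 FlpIn-TREx cells, stable M3R, doxycycline-inducible RGS4 / Probe or stimulus: carbachol, ECmax concentration / Times: overnight RGS4 induction, 30 min dye load 37 °C, 20 min compound RT / Signal: kinetic calcium fluorescence imaging with Fluo4-AM dye, 2 µM / Measure: Agonist-evoked peak-minus-minimum fluorescence over baseline, integrated ratio, B score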
MrgX1 PAM: human MrgX1 positive allosteric modulation, primary screen | Q96LB2 | MrgX1-HEK293, Fluo-4 calcium flux, FDSS; stronger effect = higher value | B-score at 10 µM | hit rate 0.63% among 310,000;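 active = plate-corrected calcium response at least 3 library SD above typical, normal starting fluorescence, not activating the receptor alone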;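 note: compound read alongside a low EC10 to EC30 dose of BAM8-22 agonist; peak minus trough fluorescence over baseline measured at the second addition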
Target sequence (Q96LB2 whole entry, looked up): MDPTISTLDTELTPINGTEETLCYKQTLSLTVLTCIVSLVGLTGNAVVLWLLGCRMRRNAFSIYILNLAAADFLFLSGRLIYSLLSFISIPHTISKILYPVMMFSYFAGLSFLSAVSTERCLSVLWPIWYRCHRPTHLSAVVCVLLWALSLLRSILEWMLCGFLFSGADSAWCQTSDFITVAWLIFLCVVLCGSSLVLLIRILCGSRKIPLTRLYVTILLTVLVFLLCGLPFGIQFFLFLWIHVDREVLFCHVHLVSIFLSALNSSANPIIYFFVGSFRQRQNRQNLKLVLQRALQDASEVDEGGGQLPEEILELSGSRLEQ
MrgX1 agonist: activates human MrgX1 receptor signaling | MrgX1-HEK293 cells, Fluo-4 calcium fluorescence, agonist mode; stronger effect = higher value | B-score at 10 µM | Q96LB2 | hit rate 0.44% among 310,000;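 active = calcium response B-score plate-corrected fluorescence ratio at least 3 library SD, with starting fluorescence B-score inside 5 SD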
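Test system: HEK293 cells stably expressing human MrgX1 receptor; Input: fifteen thousand cells per well; Dosing: compound delivered in addition one of three; Schedule: overnight seeding, then 1 h dark dye loading; Technique: Fluo-4 NW calcium fluorescence; Measure: B-scored fluorescence response ratio; Controls: positive and negative controls per plate.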
MrgX1 antagonist: blocks BAM8-22 activation of human MrgX1 receptor | MRGX1-HEK293 calcium flux, Fluo-4, BAM8-22 antagonism; stronger effect = lower value | B-score at 10 µM | hit rate 1.3% among 310,000 | AID 588676;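 active = calcium-response B-score plate-corrected more than 3 library SD below zero, starting fluorescence within 5 deviations, no agonist response on first addition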;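 note: peak minus trough fluorescence over baseline after final BAM8-22 challenge near maximal dose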
RGS4 inh: inhibitors of human RGS4; HEK293 M3R/RGS4 inducible, Fluo-4 calcium flux; stronger effect = higher value; triggered by carbachol at its EC20; B-score at 10 µM; hit rate 0.45% among 310,000; AID 463165;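 active = B-score, a plate-corrected calcium signal, over three deviations above library mean, with baseline fluorescence within five deviations of library mean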;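 note: RGS4 expression induced by doxycycline in cells with stable M3 receptor; B-score is computed from the integrated fluorescence ratio over baseline after carbachol; higher B-score means a larger calcium signal and so more RGS4 inhibition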
Target sequence (P49798 whole entry, looked up): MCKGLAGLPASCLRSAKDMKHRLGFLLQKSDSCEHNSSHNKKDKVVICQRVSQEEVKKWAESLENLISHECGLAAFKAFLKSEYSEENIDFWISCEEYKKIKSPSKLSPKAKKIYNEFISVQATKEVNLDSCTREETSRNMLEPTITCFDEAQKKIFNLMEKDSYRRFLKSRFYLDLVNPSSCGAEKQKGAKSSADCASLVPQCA
MrgX1 antag conf: human MrgX1 receptor antagonism, re-confirmation screen; shares compounds with MrgX1 antagonist; MrgX1-HEK293, BAM8-22 calcium flux, Fluo-4; stronger effect = lower value; remaining BAM8-22 calcium response % of control (stronger effect = lower value), % at 10 µM; hit rate 19% among 2,300; AID 602420;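 active = remaining agonist calcium response no higher than 100% minus 3 SD of agonist-only control wells, with starting fluorescence near control levels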;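 note: agonist BAM8-22 given at a near maximal EC90 to ECmax level; peak minus minimum fluorescence divided by baseline after agonist addition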
HEK293 Ca flux: counter-screen for MrgX1 antagonists: effect in parental HEK293 cells. shares compounds with MrgX1 antagonist. Fluo-4 calcium fluorescence, FDSS. fluorescence ratio F(max-min)/F0 at 10 µM. hit rate 2% among 4,000;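 active = duplicate-averaged calcium fluorescence ratio at least three times the standard deviation of buffer wells, a nonspecific response in parental cells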
HEK293 Ca counter: counter-screen for MrgX1 allosteric activators: effect in parental HEK293 cells; shares compounds with MrgX1 antagonist; parental HEK293 calcium flux, Fluo-4 fluorescence ratio; stronger effect = higher value; fluorescence ratio F(max-min)/F0 at 10 µM; hit rate 0.4% among 4,000;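 active = calcium fluorescence ratio, averaged over duplicates, at least 3 SD of the buffer-well ratio, meaning a nonspecific response in receptor-free cells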;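 note: untransfected parental HEK293 lacking MrgX1 used as counterscreen for MrgX1 allosteric activators; fluorescence change taken during the second addition on a kinetic imager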
HEK293 Ca cntr2: MrgX1 activator counter-screen hit in parental HEK293 cells; shares compounds with MrgX1 antagonist; Fluo-4 calcium fluorescence (FDSS); stronger effect = higher value; fluorescence ratio F(max-min)/F0 at 10 µM; hit rate 8.7% among 4,000; AID 624115;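 active = calcium fluorescence ratio at least three times the spread of buffer wells, meaning a non-specific response in parental cells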
A number is an active result; . = inactive; / = no result given.

SMILES	RGS4 act	MrgX1 PAM	MrgX1 agonist	MrgX1 antagonist	RGS4 inh	MrgX1 antag conf	HEK293 Ca flux	HEK293 Ca counter	HEK293 Ca cntr2
CCOC(=O)c1c(NC(=O)OC)sc(C(=O)N(CC)CC)c1C	.	.	.	-4.7	.	.	.	.	.
CCCn1c(=N)n(CC(=O)c2cccs2)c2ccccc21	.	.	.	-4.65	.	.	.	.	.
O=C(c1ccc2c(c1)OCO2)N1CCN(S(=O)(=O)c2ccc(Cl)cc2)CC1	.	.	.	-4.5	.	.	.	.	.
CCOC(=O)C1(Cc2ccccc2)CCN(Cc2cnn(-c3ccccc3)c2)CC1	.	.	.	-6	.	73%	.	.	.
O=C(CCn1c(=O)oc2cc(Cl)ccc21)Nc1ccc(O)cc1	.	.	.	.	.	/	/	/	/
Cc1ccccc1Cn1cc(NS(=O)(=O)c2cn(C)nc2C)cn1	.	.	.	.	.	/	/	/	/
Cc1ccc(NC(=O)c2ccccc2)cc1	.	.	.	-4.7	.	.	.	.	.
CC(=O)c1sc2nc(-c3cccs3)cc(C(F)(F)F)c2c1N	.	.	.	-10	.	.	.	.	.
CCc1c(C)nc(SCC(N)=O)c(C#N)c1C	.	.	.	-5.65	.	.	.	.	.
COc1ccc(CCC(=O)N/N=C(\C)c2ccc3c(c2)OCO3)cc1	.	.	.	.	.	/	/	/	/
CCOC(=O)CNC(=O)C1Cc2ccccc2CN1S(=O)(=O)c1cccs1 (centres undefined)	.	.	.	.	.	/	/	/	/
Cc1ccccc1NC(=O)Cc1nnc(SCC(=O)NC2CCCCC2)n1C	.	.	.	.	.	/	/	/	/
CCN1CCN(S(=O)(=O)c2ccc(C(=O)Nc3sc4c(c3C(N)=O)CCN(CC)C4)cc2)CC1	.	.	.	-9.4	.	.	.	.	.
c1csc(-c2nnc3ccccn23)c1	.	.	.	.	.	/	/	/	/
C=CCN1C(=O)CSc2ccc(C(=O)NCc3ccc(F)cc3)cc21	.	.	.	.	.	/	/	/	/
O=C(CSc1nc(C(F)(F)F)cc(=O)[nH]1)Nc1ccc2c(c1)OCCO2	.	.	.	.	.	/	/	/	/
CCOC1Cc2ccccc2N(C(N)=O)c2ccccc21 (centres undefined)	.	.	.	.	.	/	/	/	/
COc1ccc(CCN2CC(C(=O)NCCc3ccccc3C(F)(F)F)CCC2=O)cc1 (centres undefined)	.	.	.	.	.	/	/	/	/
N/C(=N\OC(=O)COc1ccc([N+](=O)[O-])cc1)c1ccncc1	.	.	.	.	.	/	/	/	/
Cc1cc(/C=C2\SC(=S)N(Cc3ccco3)C2=O)c(C)n1-c1cccnc1	.	/	/	/	.	/	/	/	/
CC(C)(C)c1cc(C(=O)NNC(=O)Nc2cccc(Cl)c2)n(Cc2ccccc2)n1	.	.	.	.	.	/	/	/	/
COc1ccc(NC(=O)N2CCCC2C(=O)NCc2ccc(F)cc2)cc1 (centres undefined)	.	.	.	-13	.	.	.	.	.
CCOc1ccc(N2CC(C(=O)N3CCN(c4ccccn4)CC3)CC2=O)cc1 (centres undefined)	.	.	.	-6.67	.	.	.	.	.
CCSc1nc2c(c(-c3ccc(C)o3)c1C#N)CCCC2	.	.	.	.	.	/	/	/	/
CCCC1(c2ccccc2)NC(=O)N(CC(=O)c2[nH]c(C)c(C(=O)OCC)c2C)C1=O (centres undefined)	.	.	.	.	.	/	/	/	/
CCn1c(SCC(=O)Nc2cccc(C)n2)nc2c1c(=O)n(C)c(=O)n2C	.	.	.	-5.9	.	.	.	.	.
Cc1ccc(/C=C/C(=O)c2ccc(O)cc2)cc1	.	.	.	.	.	/	/	/	/

Screens: PubChem BioAssay, Johns Hopkins Ion Channel Center
